Results: paper PMC10210236 (ACS Omega, 2023)
“Also recorded” adds a separate entry of the source.

Experiments:
[1] = Dissolution / intrinsic dissolution rate of pellets in pH 1.2; type: physicochemical; details: neat drug; for pure drug dissolution value: gastric pH 1.2 (0.1 N HCl)
In short: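 Run in 0.1 N HCl, pH 1.2, simulating gastric conditions, in a 500 mL medium over 3 h with sampling from 15 to 180 min. Read-outs were cumulative amount dissolved and intrinsic dissolution rate, quantified separately for each drug component from the salt. Salt batch was scaled up by ethanol drop grinding, with phase purity checked by PXRD profile fitting. Leftover solids were characterized afterwards.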

2008 cells = experiment: Flow cytometric analysis of cell cycle; type: cell-based, human; details: 48 h, concentration approx. IC50
C13* cells = experiment: Flow cytometric analysis of cell cycle; type: cell-based, human; details: 48 h, concentration approx. IC50
Sk-Mel28 cells = experiment: Flow cytometric analysis of cell cycle; type: cell-based, human; details: 48 h, concentration approx. IC50
[2] = system: 2008, C13*, and Sk-Mel28 cell lines; experiment: Flow cytometric analysis of cell cycle, statement for all three lines; type: cell-based, human; details: 48 h, versus untreated
[3] = Equilibrium solubility / slurry experiment at pH 1.2, phase of residue; type: physicochemical; details: pH 1.2 (0.1 N HCl)
In short: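 Equilibrium slurry of salt or free base in 0.1 N HCl, pH 1.2. Undissolved residue was characterized by DSC, TGA, PXRD profile fitting against the single-crystal structure, FESEM morphology, and FESEM-EDX chloride content to detect phase conversion, such as hydrochloride formation.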

[4] = system: BRAF^V600E melanoma cells Sk-Mel28; experiment: Cytotoxicity screening; type: cell-based; details: Homo sapiens, SK-MEL-28
In short: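 Sk-Mel28 (human BRAF V600E melanoma) cells treated with test compound across a dose–response range. Survival percentage relative to control was read, and IC50 was taken from the curve. Two separate experiments were each run in duplicate, reported as mean ± SEM.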

[5] = system: ovarian cancer cell lines (A2780, 2008, A2780/CP, C13*); experiment: Cytotoxicity screening, ovarian lines taken together; type: cell-based; details: Homo sapiens, read-out: IC50 range in ovarian cancer cell lines
[6] = cited from earlier work

| pure drug dissolution value [1] [mg cm^–2 min^–1] | Structure (SMILES) | cells in G0G1 phase (2008 cells) [%] | cells in G2/M phase (2008 cells) [%] | cells in S phase (2008 cells) [%] | hypodiploid cells (2008 cells) [%] | cells in G0G1 phase (C13* cells) [%] | cells in G2/M phase (C13* cells) [%] | cells in S phase (C13* cells) [%] | hypodiploid cells (sub-G1) (C13* cells) [%] | cells in G0G1 phase (Sk-Mel28 cells) [%] | cells in G2/M phase (Sk-Mel28 cells) [%] | cells in S phase (Sk-Mel28 cells) [%] | hypodiploid cells (sub-G1) (Sk-Mel28 cells) [%] | solubility of the phase formed at pH 1.2 (in words) [3] | other results |
| --- | --- | --- | --- | --- | --- | --- | --- | --- | --- | --- | --- | --- | --- | --- | --- |
| 80 | CC(C)(C)c1nc(-c2cccc(NS(=O)(=O)c3c(F)cccc3F)c2F)c(-c2ccnc(N)n2)s1 [DBF, dabrafenib] | 63.91 | 10.76 | 3.53 | 19.32 | 68.48 | 5.28 | 4.60 | 19.32 | 65.11 | 4.53 | 3.95 | 23.46 |  | cumulative drug dissolved, saturation value ([1]; pH 1.2, 500 mL): 12.18 mg/L; fold increase of hypodiploid cells [2]: ~4 fold |
|  | CC(C)(C)c1nc(-c2cccc(NS(=O)(=O)c3c(F)cccc3F)c2F)c(-c2ccnc(N)n2)s1.O [DBF·MH] |  |  |  |  |  |  |  |  |  |  |  |  | comparatively less soluble; also recorded: very poor |  |
| 10 | Cc1[nH]c2ccccc2c1CCNCc1ccc(/C=C/C(=O)NO)cc1 [PAN, panobinostat] | 37.98 | 9.99 | 6.78 | 42.32 | 47.46 | 10.27 | 6.85 | 30.15 | 42.53 | 18.73 | 5.17 | 30.07 |  | cumulative drug dissolved at 15 min ([1]; pH 1.2, 500 mL, 15 min): 4.60 mg/L; cumulative drug dissolved at 180 min ([1]; pH 1.2, 500 mL, 180 min): 20.81 mg/L; IC50 [4]: 45.3 ± 12 nM; IC50 [5]: 4 to 9 nM; pKa (indole NH) [6]: 8.4 |
|  | Cc1[nH]c2ccccc2c1CCNCc1ccc(/C=C/C(=O)NO)cc1.Cl [PAN·HCl] |  |  |  |  |  |  |  |  |  |  |  |  | high solubility |  |
